The record followed here is PubChem BioAssay AID1136 (Sanford-Burnham Center for Chemical Genomics, 2008).

Among all 200,000 compounds or so, fewer than 10 were called active. The list is a sample of the results. A number with no mark means an inactive call.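 Rule for the calls: active = activation factor at least 2 at 20 µM; inactive = the rest.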

Chain of Alkaline phosphatase, tissue-nonspecific isozyme (Homo sapiens) (P05186 whole entry, looked up): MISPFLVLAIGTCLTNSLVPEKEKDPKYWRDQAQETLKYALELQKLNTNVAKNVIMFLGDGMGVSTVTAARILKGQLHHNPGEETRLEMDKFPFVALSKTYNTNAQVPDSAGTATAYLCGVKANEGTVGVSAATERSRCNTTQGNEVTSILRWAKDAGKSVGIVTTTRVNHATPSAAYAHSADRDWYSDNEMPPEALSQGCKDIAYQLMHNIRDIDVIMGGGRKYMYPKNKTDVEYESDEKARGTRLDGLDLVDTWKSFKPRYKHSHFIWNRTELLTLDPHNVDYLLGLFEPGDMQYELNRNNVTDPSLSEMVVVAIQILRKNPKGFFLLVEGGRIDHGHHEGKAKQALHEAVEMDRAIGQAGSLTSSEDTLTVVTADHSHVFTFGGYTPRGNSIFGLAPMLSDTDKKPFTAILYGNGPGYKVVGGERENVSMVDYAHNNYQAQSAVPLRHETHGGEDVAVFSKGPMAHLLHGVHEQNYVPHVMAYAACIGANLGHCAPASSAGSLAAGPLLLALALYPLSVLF

This assay concerns the target Alkaline phosphatase, tissue-nonspecific isozyme (Homo sapiens) (UniProt P05186). The assay is described as follows: activation of human TNAP, high DEA acceptor – biochemical, luminescence, uHTS, primary screen (AID 1136). To be noted: purified TNAP, CDP-star luminescence, 1 M DEA, 30 min; at 20 µM; hits give high values; 0 = EDTA background, 1 = DMSO-only activity. The method, boiled down: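 system = human TNAP | amount = enzyme diluted 1/800 final | reagent = 100 µM CDP-star substrate | signal = luminescent substrate turnover signal | dosing = one dose, 20 µM | benchmarks = EDTA negative control, DMSO positive control | measure = activation factor | timing = 30 min reaction, room temperature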
For `Cn1c2c(c(=O)n(C)c1=O)C(c1cccc([N+](=O)[O-])c1)Nc1ccccc1O2` (stereo not drawn), the activation factor is 1.

`CCNC(=O)CC1C(=O)N(c2ccc(OC)cc2)C(=S)N1CCc1ccncc1` (stereo not drawn): the activation factor is 1. On to `CC(C)(C)NCc1cc(Br)ccc1OC1CCCC1`, for which the activation factor was 1.

Take `CCC(C)NC(=O)Cn1nc(C(F)(F)F)c2c1CCC2` (stereo not drawn): the activation factor was 1.1. In the case of `C/C(=N/NC(=O)CCc1ccccc1)c1ccco1` it was 1; in that of `CCOC(=O)C1(Cc2cccc(OC)c2)CCCN(S(=O)(=O)c2cccnc2)C1` (stereo not drawn), 1.1; in that of `COCC(C)NC(=O)COc1nncc2ccccc12` (stereo not drawn), 1.1. In the case of `COC(=O)COc1cccc2c(=O)n(CC(=O)NCCc3ccc(OC)c(OC)c3)ccc12` it was 1; in that of `Cn1cccc1/C=C1\SC(=O)N(CC(=O)Nc2ccc(F)cc2)C1=O`, 1.1; in that of `O=C(Cc1c(F)cccc1Cl)Nc1ccc(-n2cnnn2)cc1`, 1.

As to `CCOc1ccc(N2C(=O)CN(c3cccc4ccccc34)C2=S)cc1`, the activation factor is 1.1. For `Cc1ccc(CN2CCN(/N=C/c3cccnc3)CC2)c(C)c1`, the activation factor is 1. With `COc1ccccc1CN(C)C(=O)C1(c2ccc(Cl)cc2)CC1` the figure was 1; with `CCN(CC)CCNC(=O)c1ccc(NS(=O)(=O)c2ccc3c(c2)OCCO3)cc1`, 1.

Consider `COc1ccc(/C(C)=N/NC(=O)CCC(=O)Nc2ccc(Cl)cc2Cl)c(OC)c1`, for which the activation factor was 0.9.

Consider `CCn1c2ccccc2c2cc(NC(=O)COC(=O)c3cc(S(=O)(=O)N4CCCCC4)ccc3Cl)ccc21`, for which the activation factor is 1.

Consider `Cc1cc(SCC(=O)NCCN2C(=O)CSC2=O)nc2ccccc12`, for which the activation factor was 1.

As to `CCCC(=O)n1nc(NCc2ccc(OC)cc2)nc1NCc1ccc(OC)cc1`, the activation factor was 1. Turning to `NC(=O)COc1ccc(C23CC4CC(CC(C4)C2)C3)cc1`, the activation factor was 1.1. With `[O-][n+]1c2c(nn1-c1ccc(Cl)c(Cl)c1)-c1nonc1CC2` the figure was 1.

Take `CN(C)c1ccc(/C=N\S(=O)(=O)c2ccccc2)cc1`: the activation factor was 1. In the case of `CCCCN1C(=O)c2ccc(C(=O)Nc3ccc(S(=O)(=O)N(C)C)cc3)cc2C1=O` it was 1. With `Cc1ccc(-n2cnc3ncnc(-c4ccccc4)c32)cc1` the figure was 1.1. With `CCc1ccccc1NC(=S)N(CCN1CCCCCC1)Cc1ccco1` the figure was 1; with `Cc1ccc(S(=O)(=O)N(CC(=O)NN=C2CCN(C)CC2)c2ccc(F)cc2)cc1`, 1. Take `Cn1ncc(N2CCN(S(=O)(=O)c3ccc(Br)cc3)CC2)c(Cl)c1=O`: the activation factor is 1.1. With `O=C(COC(=O)CCCSc1nc2ccccc2[nH]1)Nc1ccc(Oc2ccccc2)cc1` the figure was 1.1. With `Cc1ccc(C(=O)NC(=S)Nc2ccc(N3CCOCC3)cc2)cc1` the figure was 1; with `CCOC(=O)COc1cc(O)c2c(=O)cc(-c3ccccc3)oc2c1`, 1; with `NC1=C([N+](=O)[O-])C(c2ccccc2)C2=C(CCCC2=O)O1` (stereo not drawn), 1. With `CC(Oc1cccc(NC(=O)c2cccs2)c1)C(=O)c1ccccc1` (stereo not drawn) the figure was 1; with `CCC1S/C(=N/N=C/c2ccco2)NC1=O` (stereo not drawn), 1.

`COc1ccc(C(=O)NCC(=O)N/N=C/c2ccc([N+](=O)[O-])s2)cc1OC`: the activation factor was 0.9. In the case of `O=C(CC12CC3CC(CC(C3)C1)C2)NCc1ccco1` it was 1. In the case of `O=C(CN1C2=NCCN2c2ccccc21)c1cccs1` it was 1.1. Take `COc1ccc(Cl)cc1C(=O)NNC(=S)NC(=O)/C=C/c1ccco1`: the activation factor was 1.1. For `COc1cc([N+](=O)[O-])ccc1NC(=O)CN1CCCC1`, the activation factor was 1. In the case of `O=C1CCC(CCC(=O)N2CCCC(C(=O)c3ccc(Cl)cc3)C2)=NN1` (stereo not drawn) it was 1.1; in that of `COc1ccc(CNc2c(CO)cnc3c2cnn3C)cc1`, 1; in that of `COc1ccccc1NC(=O)C1=C(C)Nc2nc3ccccc3n2C1c1cccs1` (stereo not drawn), 1. On to `O=C(CNC(c1ccccc1)c1ccccc1)Nc1ccc(F)cc1`, for which the activation factor is 1.

As for `CCOC(=O)c1ccccc1NC(=O)CSc1nc2ccccc2c(=O)[nH]1`, the activation factor is 1.

In the case of `Cc1ccc(CN(Cc2cccnc2)C(=S)Nc2cc(Cl)ccc2C)cc1`, the activation factor is 1.1.

In the case of `Clc1cccc(CN2COc3c(cc(Cl)c4cccnc34)C2)c1`, the activation factor was 1.1. In the case of `CCN(CCO)C(=S)Nc1cc(C(=O)OC)ccc1C(=O)OC` it was 1.

`CC(=O)N1C(C)c2ccccc2C(C)(C)CC12CCCCC2` (stereo not drawn): the activation factor was 1. With `COc1ccc(C)cc1NC(=O)CSc1nnc(CC(=O)Nc2ccccc2F)n1C` the figure was 1.1.

For the molecule `COc1ccc([N+](=O)[O-])cc1NC(=O)C(C)OC(=O)C1c2ccccc2Oc2ccccc21` (stereo not drawn), the activation factor was 1. With `CCN(CC)c1ccc(C(=O)N/N=C(\C)c2cccc(OC)c2)cc1` the figure was 1; with `CCOc1ccc(C(C)=O)cc1CSc1nnc(-c2ccncc2)n1CCOC`, 1; with `Cc1ccccc1CC1(CO)CCCN(Cc2ccc3c(c2)OCCO3)C1` (stereo not drawn), 1.1. For the molecule `C/C=C(\C)C(=O)NCCN1C2=NC[C@H](Cc3ccc(O)cc3)N2C[C@@H]1Cc1ccc(OC)cc1`, the activation factor was 1.1. In the case of `C=C(C)C1CC=C(C)/C(=N/NC(=O)CCCNc2cccc(C)c2)C1` (stereo not drawn) it was 1; in that of `Cc1ccc(S(=O)(=O)CCC(=O)OCc2ccccc2)cc1`, 1. With `CC(=O)Nc1ccc(/C=N/NC(=O)c2cccs2)cc1` the figure was 1; with `CCN(C(=O)c1ccc(Br)cc1)c1ccccc1`, 1; with `CCN(CC(=O)NC1CCS(=O)(=O)C1)c1nc(-c2cccnc2)nc2ccccc12` (stereo not drawn), 1.

On to `O=C(CS(=O)(=O)c1ccccc1)Nc1ccc(S(=O)(=O)Nc2ccccn2)cc1`, for which the activation factor was 1.

`O=C(NNC(=S)NCc1ccco1)C(c1ccccc1)c1ccccc1`: the activation factor was 1. Take `COC(=O)c1cc(NC(=O)Cc2ccccc2[N+](=O)[O-])ccc1Cl`: the activation factor is 1. With `COc1ccc(Sc2nc(-c3ccccc3)ncc2OC)cc1` the figure was 1; with `CN(C)S(=O)(=O)c1ccc2oc(SCC(=O)Nc3ccccc3F)nc2c1`, 1; with `O=C(CC(=O)N/N=C\c1cccc(Cl)c1Cl)NCc1ccccc1`, 1.
